ChEMBL document CHEMBL4428038, “Overcoming chloroquine resistance in malaria: Design, synthesis and structure-activity relationships of novel chemoreversal agents” (Eur J Med Chem, 2016)
Active and inactive are the calls of the source. No cut-off for these calls is given here.

Legend:
Plasmodium falciparum K1 = test: Inhibition of CRT CVIET haplotype mutant in Plasmodium falciparum K1 isolate MRA-159 infected in erythrocytes assessed as chloroquine-coumarin probe accumulation at 10 uM after 10 hrs by Hoechst 33342 staining based flow cytometry (reference value: 35.57 +/- 3.84%); format: cell-based; parameters: scale not given: the % may be the effect or the level left
Outline: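 Infected erythrocyte cultures at 2.5% hematocrit and 7–12% parasitemia, synchronized to late-ring/early-trophozoite stage, were incubated with chloroquine-coumarin probe plus test agent for 10 h at 37 C. Cells were then washed, resuspended in PBS and read by flow cytometry (405 nm excitation, 450/50 filter). Hoechst-stained duplicate wells set parasitemia. Uptake = % infected erythrocytes fluorescent. Controls: PBS (negative), desipramine and parent compound (positive). ≥3 independent experiments; mean ± SEM.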

Plasmodium falciparum [1] = test: Intrinsic antimalarial activity against chloroquine-sensitive Plasmodium falciparum 3D7 isolate MRA-102 assessed as reduction in parasite viability at 500 nM; format: functional, organism-based
Plasmodium falciparum [2] = test: Intrinsic antimalarial activity against chloroquine-sensitive Plasmodium falciparum HB3 isolate MRA-155 assessed as reduction in parasite viability at 500 nM; format: functional, organism-based
Plasmodium falciparum [3] = test: Intrinsic antimalarial activity against intermediate chloroquine-resistant Plasmodium falciparum 7G8 isolate MRA-154 harboring CRT SVMNT haplotype mutant assessed as reduction in parasite viability at 500 nM; format: functional, organism-based
Plasmodium falciparum [4] = test: Intrinsic antimalarial activity against chloroquine-resistant Plasmodium falciparum K1 isolate MRA-159 harboring CRT CVIET haplotype mutant assessed as reduction in parasite viability at 500 nM; format: functional, organism-based
Plasmodium falciparum [5] = test: Intrinsic antimalarial activity against chloroquine-resistant Plasmodium falciparum Dd2 isolate MRA-156 harboring CRT K76T mutant assessed as reduction in parasite viability at 500 nM; format: functional, organism-based
Plasmodium falciparum [6] = test: Intrinsic antimalarial activity against chloroquine/artemisinin-resistant Plasmodium falciparum ARS233 harboring CRT K76T mutant assessed as reduction in parasite viability at 500 nM; format: functional, organism-based
Plasmodium falciparum [7] = test: Intrinsic antimalarial activity against chloroquine/artemisinin-resistant Plasmodium falciparum ARS272 harboring CRT K76T mutant assessed as reduction in parasite viability at 500 nM; format: functional, organism-based
Plasmodium falciparum [8] = test: Intrinsic antimalarial activity against chloroquine-resistant Plasmodium falciparum NHP4559 harboring CRT K76T mutant assessed as reduction in parasite viability at 500 nM; format: functional, organism-based
Plasmodium falciparum [9] = test: Intrinsic antimalarial activity against chloroquine/artemisinin-resistant Plasmodium falciparum NHP4773 harboring CRT K76T mutant assessed as reduction in parasite viability at 500 nM; format: functional, organism-based

In the case of `CC(C)(C)OC(=O)N1CCCC(N)C1` (stereo not given), the Activity (Plasmodium falciparum K1) is reported as 52.2%, the Activity (Plasmodium falciparum [1]) is reported as “inactive” and the Activity (Plasmodium falciparum [2]) is reported as “inactive”. The Activity (Plasmodium falciparum [3]) was “inactive”, the Activity (Plasmodium falciparum [4]) was “inactive” and the Activity (Plasmodium falciparum [5]) was “inactive”. For the same molecule, the Activity (Plasmodium falciparum [6]) was “inactive”, the Activity (Plasmodium falciparum [7]) was “inactive” and the Activity (Plasmodium falciparum [8]) was “inactive”. For the same molecule, the Activity (Plasmodium falciparum [9]) was “inactive”.

`NC(=O)C(CCN1CCC(O)CC1)(c1ccccc1)c1ccccc1` was tested, and the Activity (Plasmodium falciparum K1) was 51.3%, the Activity (Plasmodium falciparum [1]) was “inactive” and the Activity (Plasmodium falciparum [2]) was “inactive”. The Activity (Plasmodium falciparum [3]) was “inactive”, the Activity (Plasmodium falciparum [4]) was “inactive” and the Activity (Plasmodium falciparum [5]) was “inactive”. The Activity (Plasmodium falciparum [6]) was “inactive”, the Activity (Plasmodium falciparum [7]) was “inactive” and the Activity (Plasmodium falciparum [8]) was “inactive”. For the same molecule, the Activity (Plasmodium falciparum [9]) was “inactive”.

In the case of `CSc1ccc2c(c1)C(=O)Cc1ccccc1S2`, the Activity (Plasmodium falciparum K1) is reported as 49.3%, the Activity (Plasmodium falciparum [1]) is reported as “inactive” and the Activity (Plasmodium falciparum [2]) is reported as “inactive”. For the same molecule, the Activity (Plasmodium falciparum [3]) was “inactive”, the Activity (Plasmodium falciparum [4]) was “inactive” and the Activity (Plasmodium falciparum [5]) was “inactive”. For the same molecule, the Activity (Plasmodium falciparum [6]) was “inactive”, the Activity (Plasmodium falciparum [7]) was “inactive” and the Activity (Plasmodium falciparum [8]) was “inactive”. For the same molecule, the Activity (Plasmodium falciparum [9]) was “inactive”.

With `N#CC(CCN1CCC(O)(c2ccc(Cl)cc2)CC1)(c1ccccc1)c1ccccc1` the Activity (Plasmodium falciparum K1) was 25.9%, the Activity (Plasmodium falciparum [1]) was “inactive” and the Activity (Plasmodium falciparum [2]) was “inactive”. The Activity (Plasmodium falciparum [3]) was “inactive”, the Activity (Plasmodium falciparum [4]) was “inactive” and the Activity (Plasmodium falciparum [5]) was “inactive”. For the same molecule, the Activity (Plasmodium falciparum [6]) was “inactive”, the Activity (Plasmodium falciparum [7]) was “inactive” and the Activity (Plasmodium falciparum [8]) was “inactive”. The Activity (Plasmodium falciparum [9]) was “inactive”.

`NCC(CCN1CCCCC1)(c1ccccc1)c1ccccc1` was tested, and the Activity (Plasmodium falciparum K1) was 61%, the Activity (Plasmodium falciparum [1]) was “inactive” and the Activity (Plasmodium falciparum [2]) was “inactive”. For the same molecule, the Activity (Plasmodium falciparum [3]) was “inactive”, the Activity (Plasmodium falciparum [4]) was “inactive” and the Activity (Plasmodium falciparum [5]) was “inactive”. For the same molecule, the Activity (Plasmodium falciparum [6]) was “inactive”, the Activity (Plasmodium falciparum [7]) was “inactive” and the Activity (Plasmodium falciparum [8]) was “inactive”. For the same molecule, the Activity (Plasmodium falciparum [9]) was “inactive”.

`OC1(c2ccc(Cl)cc2)CCNCC1` was tested, and the Activity (Plasmodium falciparum K1) was 27.5%, the Activity (Plasmodium falciparum [1]) was “inactive” and the Activity (Plasmodium falciparum [2]) was “inactive”. The Activity (Plasmodium falciparum [3]) was “inactive”, the Activity (Plasmodium falciparum [4]) was “inactive” and the Activity (Plasmodium falciparum [5]) was “inactive”. For the same molecule, the Activity (Plasmodium falciparum [6]) was “inactive”, the Activity (Plasmodium falciparum [7]) was “inactive” and the Activity (Plasmodium falciparum [8]) was “inactive”. The Activity (Plasmodium falciparum [9]) was “inactive”.

For `O=C1Cc2ccccc2Sc2ccccc21`, the Activity (Plasmodium falciparum K1) was 50.7%, the Activity (Plasmodium falciparum [1]) was “inactive” and the Activity (Plasmodium falciparum [2]) was “inactive”. The Activity (Plasmodium falciparum [3]) was “inactive”, the Activity (Plasmodium falciparum [4]) was “inactive” and the Activity (Plasmodium falciparum [5]) was “inactive”. The Activity (Plasmodium falciparum [6]) was “inactive”, the Activity (Plasmodium falciparum [7]) was “inactive” and the Activity (Plasmodium falciparum [8]) was “inactive”. For the same molecule, the Activity (Plasmodium falciparum [9]) was “inactive”.

For `NCC(CCN1CCN(c2ccc(F)cc2)CC1)(c1ccccc1)c1ccccc1`, the Activity (Plasmodium falciparum K1) was 60.5%, the Activity (Plasmodium falciparum [1]) was “inactive” and the Activity (Plasmodium falciparum [2]) was “inactive”. For the same molecule, the Activity (Plasmodium falciparum [3]) was “inactive”, the Activity (Plasmodium falciparum [4]) was “inactive” and the Activity (Plasmodium falciparum [5]) was “inactive”. The Activity (Plasmodium falciparum [6]) was “inactive”, the Activity (Plasmodium falciparum [7]) was “inactive” and the Activity (Plasmodium falciparum [8]) was “inactive”. For the same molecule, the Activity (Plasmodium falciparum [9]) was “inactive”.

`CC(C)(C)OC(=O)N1CCN(C2Cc3ccccc3Sc3ccc(Cl)cc32)CC1` (stereo not given) was tested, and the Activity (Plasmodium falciparum K1) was 43.4%, the Activity (Plasmodium falciparum [1]) was “inactive” and the Activity (Plasmodium falciparum [2]) was “inactive”. For the same molecule, the Activity (Plasmodium falciparum [3]) was “inactive”, the Activity (Plasmodium falciparum [4]) was “inactive” and the Activity (Plasmodium falciparum [5]) was “inactive”. The Activity (Plasmodium falciparum [6]) was “inactive”, the Activity (Plasmodium falciparum [7]) was “inactive” and the Activity (Plasmodium falciparum [8]) was “inactive”. For the same molecule, the Activity (Plasmodium falciparum [9]) was “inactive”.

In the case of `N#CC(CCN1CCC(O)CC1)(c1ccccc1)c1ccccc1`, the Activity (Plasmodium falciparum K1) is reported as 63.9%, the Activity (Plasmodium falciparum [1]) is reported as “inactive” and the Activity (Plasmodium falciparum [2]) is reported as “inactive”. For the same molecule, the Activity (Plasmodium falciparum [3]) was “inactive”, the Activity (Plasmodium falciparum [4]) was “inactive” and the Activity (Plasmodium falciparum [5]) was “inactive”. For the same molecule, the Activity (Plasmodium falciparum [6]) was “inactive”, the Activity (Plasmodium falciparum [7]) was “inactive” and the Activity (Plasmodium falciparum [8]) was “inactive”. The Activity (Plasmodium falciparum [9]) was “inactive”.

For `N[C@@H]1C2CCN(CC2)[C@@H]1Cc1ccccc1` (relative stereo), the Activity (Plasmodium falciparum K1) was 40.1%, the Activity (Plasmodium falciparum [1]) was “inactive” and the Activity (Plasmodium falciparum [2]) was “inactive”. For the same molecule, the Activity (Plasmodium falciparum [3]) was “inactive”, the Activity (Plasmodium falciparum [4]) was “inactive” and the Activity (Plasmodium falciparum [5]) was “inactive”. The Activity (Plasmodium falciparum [6]) was “inactive”, the Activity (Plasmodium falciparum [7]) was “inactive” and the Activity (Plasmodium falciparum [8]) was “inactive”. The Activity (Plasmodium falciparum [9]) was “inactive”.

In the case of `NC(=O)C(CCN1CCCCC1)(c1ccccc1)c1ccccc1`, the Activity (Plasmodium falciparum K1) is reported as 63.2%, the Activity (Plasmodium falciparum [1]) is reported as “inactive” and the Activity (Plasmodium falciparum [2]) is reported as “inactive”. The Activity (Plasmodium falciparum [3]) was “inactive”, the Activity (Plasmodium falciparum [4]) was “inactive” and the Activity (Plasmodium falciparum [5]) was “inactive”. The Activity (Plasmodium falciparum [6]) was “inactive”, the Activity (Plasmodium falciparum [7]) was “inactive” and the Activity (Plasmodium falciparum [8]) was “inactive”. For the same molecule, the Activity (Plasmodium falciparum [9]) was “inactive”.

In the case of `N#CC(CCBr)(c1ccccc1)c1ccccc1`, the Activity (Plasmodium falciparum K1) is reported as 29.6%, the Activity (Plasmodium falciparum [1]) is reported as “inactive” and the Activity (Plasmodium falciparum [2]) is reported as “inactive”. For the same molecule, the Activity (Plasmodium falciparum [3]) was “inactive”, the Activity (Plasmodium falciparum [4]) was “inactive” and the Activity (Plasmodium falciparum [5]) was “inactive”. The Activity (Plasmodium falciparum [6]) was “inactive”, the Activity (Plasmodium falciparum [7]) was “inactive” and the Activity (Plasmodium falciparum [8]) was “inactive”. For the same molecule, the Activity (Plasmodium falciparum [9]) was “inactive”.

With `Ic1ccccc1CN[C@@H]1C2CCN(CC2)[C@@H]1Cc1ccccc1` (relative stereo) the Activity (Plasmodium falciparum K1) was 25.8%, the Activity (Plasmodium falciparum [1]) was “inactive” and the Activity (Plasmodium falciparum [2]) was “inactive”. The Activity (Plasmodium falciparum [3]) was “inactive”, the Activity (Plasmodium falciparum [4]) was “inactive” and the Activity (Plasmodium falciparum [5]) was “inactive”. The Activity (Plasmodium falciparum [6]) was “inactive”, the Activity (Plasmodium falciparum [7]) was “inactive” and the Activity (Plasmodium falciparum [8]) was “inactive”. The Activity (Plasmodium falciparum [9]) was “inactive”.

With `NCC(CCN1CCC(N)CC1)(c1ccccc1)c1ccccc1` the Activity (Plasmodium falciparum K1) was 58.9%, the Activity (Plasmodium falciparum [1]) was “inactive” and the Activity (Plasmodium falciparum [2]) was “inactive”. For the same molecule, the Activity (Plasmodium falciparum [3]) was “inactive”, the Activity (Plasmodium falciparum [4]) was “inactive” and the Activity (Plasmodium falciparum [5]) was “inactive”. For the same molecule, the Activity (Plasmodium falciparum [6]) was “inactive”, the Activity (Plasmodium falciparum [7]) was “inactive” and the Activity (Plasmodium falciparum [8]) was “inactive”. For the same molecule, the Activity (Plasmodium falciparum [9]) was “inactive”.

With `c1ccc(CNC2C3CCN(CC3)C2Cc2ccccc2)cc1` (mixture of isomers) the Activity (Plasmodium falciparum K1) was 74.4%, the Activity (Plasmodium falciparum [1]) was “inactive” and the Activity (Plasmodium falciparum [2]) was “inactive”. For the same molecule, the Activity (Plasmodium falciparum [3]) was “inactive”, the Activity (Plasmodium falciparum [4]) was “inactive” and the Activity (Plasmodium falciparum [5]) was “inactive”. For the same molecule, the Activity (Plasmodium falciparum [6]) was “inactive”, the Activity (Plasmodium falciparum [7]) was “inactive” and the Activity (Plasmodium falciparum [8]) was “inactive”. For the same molecule, the Activity (Plasmodium falciparum [9]) was “inactive”.
